A selection: hits, their analogues and other compounds. The true share with any hit is near 1%.
CTSL1 counter: Fasciola hepatica cathepsin L1 inhibitors, primary screen, counter-screen for PFM18AAP inhibitor project, biochemical, QFRET, fluorogenic peptide substrate. AID 1906, 2009. inhibition, % at 5.96 µM. recombinant F. hepatica cathepsin L1, Z-Leu-Arg-MCA fluorescence. hit rate 0.49% among 300,000;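 active = inhibition above the mean of all tested compounds plus 3 SD, set per screening campaign, cut at about 17% in these data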;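 also: 0% = plate median of test compound wells and 100% = 1 µM Z-Phe-Ala-diazomethylketone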
p-CIP stab down: p/CIP-EGFP fusion destabilizers, primary screen, fluorescence, F442A cells; Q05BA5; 16 h; decrease of EGFP signal, % at 10 µM; hit rate 0.01% among 290,000;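 active = EGFP signal decrease of at least 30% at 10 µM or well 3 SD below plate mean, unless failing retest; inactive = the rest, including hits failing retest or dose response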
Target sequence (Q05BA5 1-1403): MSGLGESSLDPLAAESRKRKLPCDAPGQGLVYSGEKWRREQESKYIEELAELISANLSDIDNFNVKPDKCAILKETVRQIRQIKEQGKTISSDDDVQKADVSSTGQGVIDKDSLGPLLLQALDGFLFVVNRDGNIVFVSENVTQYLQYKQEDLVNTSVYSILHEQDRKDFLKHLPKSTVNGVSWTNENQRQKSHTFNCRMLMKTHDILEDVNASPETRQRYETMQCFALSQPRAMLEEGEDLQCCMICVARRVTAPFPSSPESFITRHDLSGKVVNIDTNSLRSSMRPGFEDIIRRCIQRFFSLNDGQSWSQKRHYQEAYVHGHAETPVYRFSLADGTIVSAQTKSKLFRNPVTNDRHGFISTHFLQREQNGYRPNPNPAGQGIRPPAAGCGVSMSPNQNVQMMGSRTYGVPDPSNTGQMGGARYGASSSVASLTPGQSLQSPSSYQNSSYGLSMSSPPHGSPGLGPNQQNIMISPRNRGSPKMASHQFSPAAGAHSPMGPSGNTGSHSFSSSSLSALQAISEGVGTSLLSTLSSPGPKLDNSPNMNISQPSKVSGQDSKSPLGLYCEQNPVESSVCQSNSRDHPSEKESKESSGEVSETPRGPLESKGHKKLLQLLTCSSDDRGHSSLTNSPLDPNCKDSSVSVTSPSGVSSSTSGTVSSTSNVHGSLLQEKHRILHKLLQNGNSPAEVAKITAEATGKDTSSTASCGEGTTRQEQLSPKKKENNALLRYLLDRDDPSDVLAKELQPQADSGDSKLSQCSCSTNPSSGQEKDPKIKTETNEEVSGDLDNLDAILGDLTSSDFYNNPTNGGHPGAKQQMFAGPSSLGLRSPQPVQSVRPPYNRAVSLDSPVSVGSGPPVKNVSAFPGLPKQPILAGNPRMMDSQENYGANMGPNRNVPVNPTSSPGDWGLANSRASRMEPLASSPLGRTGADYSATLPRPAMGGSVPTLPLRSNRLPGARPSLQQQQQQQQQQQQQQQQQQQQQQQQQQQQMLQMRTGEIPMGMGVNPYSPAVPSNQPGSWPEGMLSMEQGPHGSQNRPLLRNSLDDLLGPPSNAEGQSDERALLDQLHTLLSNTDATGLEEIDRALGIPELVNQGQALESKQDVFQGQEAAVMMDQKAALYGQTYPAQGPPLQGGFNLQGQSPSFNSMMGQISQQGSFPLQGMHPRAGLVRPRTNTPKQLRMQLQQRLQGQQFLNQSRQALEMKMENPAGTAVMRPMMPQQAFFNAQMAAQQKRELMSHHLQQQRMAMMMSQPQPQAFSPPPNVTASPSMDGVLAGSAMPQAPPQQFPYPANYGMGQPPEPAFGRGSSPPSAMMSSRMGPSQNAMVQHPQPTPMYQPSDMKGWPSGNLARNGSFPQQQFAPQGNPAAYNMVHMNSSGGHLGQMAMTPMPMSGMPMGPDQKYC
Arr AP2 block: inhibitors of beta-arrestin/AP2 binding, primary screen, biochemical, GPCR trafficking, flow cytometry; FITC-arrestin peptide / GST-AP2 beads; AP2 beta2 appendage carries R879A mutation; inhibition, % at 10 µM; hit rate 0.31% among 340,000; beta-arrestin 1 C-terminal peptide binding to AP2 beta2-adaptin appendage (human);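 active = inhibition above a set limit, near 3 SD of compounds lacking own fluorescence, cut at about 54% in these data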;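 also: plate controls were DMSO wells for no effect and 5 µM unlabelled arrestin peptide for full effect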
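system = GST-tagged AP2 beta2-adaptin appendage (R879A) on 4 µm glutathione beads | reagent = FITC-labelled arrestin peptide probe, 50 nM final | schedule = compound with beads 12 min RT, then probe 1 h RT | signal = HyperCyt-sampled flow cytometry, FL1 channel, ex 488/em 535 nm | read-out = percent response from loss of bead-bound FITC fluorescence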
Lipid droplet: inhibitors of hepatocyte lipid droplet formation, primary screen, imaging, high-throughput imaging, BODIPY stain | AML12 mouse hepatocytes, oleate lipid droplets | inhibition, % at 6.5 µM | hit rate 0.4% among 240,000 | AID 1656, 2009;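 active = lipid droplet intensity inhibited by at least 50%, with more than 500 cells counted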
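Assay system: AML12 hepatocytes (mouse); Probe or stimulus: oleic acid at 100 µM to induce lipid droplet formation; Dosing: compound at 6.5 µM only; Schedule: compound with oleate, overnight; Detection: fluorescence imaging, 20x objective, two fields per well; Measure: % inhibition of lipid droplet signal.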
Arr-AP2 CP1: inhibitors of arrestin peptide binding to AP2, confirmation, biochemical, cherry pick 1, flow cytometry beads | inhibition, % at 10 µM | shares compounds with Arr AP2 block | GST-AP2 beads, FITC arrestin peptide binding; GST-fused beta2-adaptin appendage, R879A mutant | hit rate 2% among 1,300 | AID 504908, 2011;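 active = inhibition above a set limit, roughly 3 SD of non-fluorescent compound noise, cut at about 38% in these data; inactive = inhibition at or below that limit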;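 also: loss of bead fluorescence from 50 nM FITC arrestin peptide bound to appendage; 0% = negative control wells and 100% = excess unlabelled arrestin peptide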
GST GSH counter: GST-fluorescein capture on glutathione beads, confirmation, artefact control for arrestin-AP2 inhibitor project, biochemical, cherry pick 1, flow cytometry. shares compounds with Arr AP2 block. GST-fluorescein binding to GSH beads, fluorescence, counter-screen. inhibition, % at 10 µM. hit rate 2% among 1,300;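 active = inhibition above 50%, about 3 SD of the inhibition seen with non-fluorescent compounds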;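 also: fluorescein maleimide labelled GST captured on 4 micron glutathione beads; higher means more loss of bead fluorescence from quenching or blocked binding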
The depositor's hits bear a star; nt = not tested or not shown.

SMILES | CTSL1 counter | p-CIP stab down | Arr AP2 block | Lipid droplet | Arr-AP2 CP1 | GST GSH counter
COc1cc(C)ccc1OCCOCCN(C)Cc1ccccc1 | 3.3 | 4.0 | 13.3 | -4.1 | nt | nt
COc1ccc(C)cc1NC(=O)CSc1nc2ccccc2nc1N1CCCCC1 | 2.1 | 15.6 | 0.8 | -1.2 | nt | nt
O=C(Nc1ccc(CN2CCOCC2)cc1)c1cccc(-c2cc3ccccc3oc2=O)c1 | 5.0 | 8.4 | -6.8 | 23.4 | nt | nt
CN(c1ccc(F)cc1)S(=O)(=O)c1ccc(Cl)c(C(=O)NCC2(N3CCOCC3)CCCCC2)c1 | nt | nt | -2.5 | nt | -13.3 | -6.2
CCOc1ccc(NC(=O)CN2C(=O)C(C)SC(C)C2=O)cc1 (stereo not drawn) | 0.5 | 9.8 | 54.9* | 4.2 | -8.5 | -15.4
COc1ccc(NC(=O)CN(C)C(=O)C(NC(=O)c2ccco2)C(C)C)cc1 (stereo not drawn) | nt | nt | 60.8* | nt | 0.5 | -1.9
COc1ccc(OC)c(C2C(C(=O)c3ccc(C)o3)=C(O)C(=O)N2c2cc(C)on2)c1 (stereo not drawn) | 5.0 | -10.5 | 59.5* | 17.8 | -0.6 | -4.7
COc1cc(Cl)c(C)cc1NC(=O)c1ccc(S(C)(=O)=O)cc1 | 4.7 | 1.6 | 55.2* | 6.6 | -5.2 | -10.4
CCOC(=O)Cn1cnc2sc(C(=O)OC)c(C)c2c1=O | 6.1 | -22.9 | -4.9 | 0.0 | nt | nt
CCN(C(=O)Cn1cc(C(=O)C(=O)N2CCOCC2)c2ccccc21)c1ccccc1 | -2.0 | -0.5 | 66.0* | 0.7 | -7.9 | 1.2
O=C(N/N=C/c1cccc([N+](=O)[O-])c1)C1COc2ccccc2O1 (stereo not drawn) | 0.9 | -0.2 | 58.0* | -23.7 | -5.0 | 1.2
FC(F)(F)c1ccc2c(c1)N1CCCC1CN2 (stereo not drawn) | 3.1 | -15.6 | 14.6 | 13.3 | nt | nt
CC(C)CN(C(=O)c1ccc(S(=O)(=O)N2CCCC2)cc1)C1CCS(=O)(=O)C1 (stereo not drawn) | -4.8 | nt | 54.6* | nt | 8.3 | -8.3
O=S(=O)(/N=C(/Nc1cccc2ccccc12)c1ccccc1)c1cccs1 | 3.8 | -26.2 | 99.9* | -65.6 | 5.0 | -13.1
CCCCCCN1C=C/C(=C\C=C(C#N)C#N)c2ccccc21 | 5.7 | -31.3 | 74.8* | -4.8 | -7.6 | 8.0
CCOc1ccc(NC(=O)C(=O)NCC2CCCN2CC)cc1 (stereo not drawn) | -5.3 | -9.9 | 29.1 | nt | nt | nt
CCn1c(=O)n(CC(=O)Nc2ccc(F)cc2)c(=O)c2ccccc21 | 0.1 | 3.0 | 12.4 | -2.1 | -1.5 | -10.0
COc1ccc(OCc2nnc(SCC(=O)Nc3ccc(C)cc3)o2)cc1 | -8.2 | -1.2 | 17.2 | 12.6 | nt | nt
COCCSc1nnc(NS(=O)(=O)c2ccc(C)cc2)s1 | 1.4 | -16.9 | 59.0* | 1.4 | 3.4 | -2.0
CCOC(=O)CNC(=O)CSc1nc(C)cc(C)c1C#N | -2.7 | -7.6 | 0.0 | nt | nt | nt
CCCCNC(=O)COC(=O)CCC(=O)c1cccs1 | -49.9 | 2.3 | 7.2 | -0.5 | nt | nt
COc1ccc(C(=O)Nc2ccccc2-c2nnn(CC(=O)N3CCOCC3)n2)cc1 | 2.7 | -5.3 | 7.6 | -6.8 | nt | nt
COc1ccc(OC)c(CN2CCN(C(=O)CCC(=O)c3cccs3)CC2)c1 | -4.4 | nt | 55.2* | nt | 0.4 | 0.0
COc1cccc(N2CC(NC(=O)c3cccc4ccccc34)CC2=O)c1 (stereo not drawn) | -0.4 | nt | 0.0 | nt | nt | nt
CCOc1cc(NC(=S)NCCCN2CCOCC2)c(OCC)cc1NC(=O)c1ccccc1 | 0.7 | 13.2 | 4.1 | 7.6 | nt | nt
SMILES | CTSL1 counter | p-CIP stab down | Arr AP2 block | Lipid droplet | Arr-AP2 CP1 | GST GSH counter
COc1cc2c(cc1OC)CN(C(=S)Nc1ccc(OC(F)F)cc1)CC2 | 5.1 | -14.9 | 55.6* | 22.1 | 0.1 | -3.5
O=C(Nc1ccc(Br)cc1F)c1ccncc1 | -2.5 | -4.6 | 97.3* | 13.4 | 1.8 | -0.2
COc1ccc(-c2nnn(CC(=O)Nc3ccc4c(c3)OCCO4)n2)cc1OC | nt | nt | 60.4* | nt | 11.0 | 2.7
Cc1cccc2cc(CN(CCN3CCCC3)C(=O)NC3CCCCC3)c(=O)[nH]c12 | 1.0 | 3.3 | 12.8 | nt | 1.2 | -8.6
CCc1nc(SCC(=O)NNC(=O)C(C)C)c2ccccc2n1 | 6.6 | -2.5 | 8.3 | -10.6 | nt | nt
CCOC(=O)/C(=N\O)C1=NC(C)(C)Cc2ccccc21 | -6.0 | -1.9 | -3.7 | -9.1 | nt | nt
COc1ccc(Cc2nnc(NN)[nH]c2=O)cc1OC | -11.1 | -2.7 | 17.6 | nt | nt | nt
Cc1ccnc2nc(C(=O)OCC(=O)NCc3cccc(Cl)c3)nn12 | nt | nt | 2.1 | nt | nt | nt
Cc1cc(-c2ccccc2)nc2[nH]n(-c3ccccc3)c(=O)c12 | 1.1 | 3.6 | 11.6 | 11.6 | nt | nt
Cc1ccccc1C(=O)Nc1ccccc1N1CCCCC1 | 5.1 | -10.4 | 1.2 | -10.7 | nt | nt
Cc1cc(C)nc(-n2cc(C(=O)c3cc(F)ccc3O)cn2)n1 | -1.5 | -8.3 | -0.7 | 22.6 | nt | nt
NC(=O)NCC(c1ccccc1)C1CCCCC1 (stereo not drawn) | -4.4 | -17.2 | 61.4* | 8.2 | -6.7 | -2.2
O=C(Nc1ccccc1N1CCOCC1)c1ccc(N2CCOCC2)c([N+](=O)[O-])c1 | 0.9 | -5.0 | -3.8 | 2.1 | nt | nt
NC(=O)c1cnn2c(-c3cccc(C(F)(F)F)c3)ccnc12 | -2.2 | -2.2 | 67.6* | -6.5 | -11.5 | -4.1
Nc1nnc(SCC(=O)OCC(=O)Nc2ccccc2F)s1 | -35.2 | 1.0 | 57.0* | 6.0 | -6.5 | -10.1
Cn1nc(C(=O)Nc2ccccc2)c2c1-c1ccccc1S(=O)(=O)C2 | -1.5 | -1.2 | 58.4* | 2.9 | 4.8 | -8.3
COc1ccc(C(=O)C2CCCN(C(=O)C3=CCCC3)C2)cc1OC (stereo not drawn) | 1.6 | -34.9 | 59.4* | 6.7 | -10.1 | nt
COc1ccc(-n2nc(C(=O)NCC3CCCO3)c3ccccc3c2=O)cc1 (stereo not drawn) | -2.5 | -5.7 | -10.0 | -7.3 | nt | nt
Cc1cccc(N/N=C(\C(N)=O)C2=NC(C)(C)Cc3ccccc32)c1 | -30.4 | 1.5 | 54.7* | 3.9 | 19.1 | 0.1
CCN1CCCC1CNC(=S)Nc1ccc(C(C)=O)cc1 (stereo not drawn) | -1.7 | -6.4 | -6.3 | 1.5 | nt | nt
CN(CCOc1ccc(Cl)cc1)C(=O)c1cccc(S(=O)(=O)N2CCN(Cc3ccccc3)CC2)c1 | nt | nt | -14.9 | nt | nt | nt
O=C(Nc1ccccc1F)n1ncc2cc(Cl)ccc21 | 5.6 | -15.0 | 62.5* | nt | -2.2 | -4.4
